Rows were chosen to be rich in hits. Some 3.5% of all compounds tested hit in one or more screens of this group.
HIV Env fusion = inhibitors of HIV-1 Env-driven cell-cell fusion, primary screen, HeLa-JRFL effector, CEM21 target cells, luciferase. inhibition, % at 12.3 µM. 1.1% of 360,000 active;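 active = mean replicate inhibition score of at least 50 and every replicate individually at or above 50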;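 also: 0% = plate neutral controls and 100% = maraviroc near 300 nM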
PglD inh = C. jejuni PglD acetyltransferase inhibitors, primary screen, biochemical, DTNB colorimetric, single point; 0.098% of 360,000 active; purified PglD enzyme, DTNB colorimetric CoA detection; AID 602405, 2012; inhibition, % at 12.5 µM; UDP-N-acetylbacillosamine N-acetyltransferase PglD (Campylobacter jejuni); in the data active = inhibition above about 16%, passing the limit was not always enough
PGC1a acetyl inh = inhibitors of PGC1a acetylation signal, primary screen, cell-based, U2OS, AlphaScreen, inhibitor mode. AlphaScreen anti-acetyl-lysine; with virally co-expressed GCN5 acetyltransferase. inhibition, % at 15.6 µM. 0.17% of 350,000 active;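 active = every replicate shows inhibition of at least 40%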;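 also: 0% = neutral control wells and 100% = positive control wells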
Ecoli rRNA inh = reduced GFP signal of wild-type E. coli, primary screen, bacterial rRNA inhibitor project, GFP/RFP fluorescence, OD600, single point; E. coli WT GFP vs humanized-ribosome RFP mutants, 24 h; stronger effect = lower value; DMSO median 0, no signal -100; GFP signal change (wild-type ribosome), % (test concentration not listed); 1.6% of 350,000 active; AID 720706, 2013;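 active = significant combined selectivity score with lowered wild-type GFP, culture density cut under 30%, mutant RFP and density less affected; inactive = any of these conditions unmet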
FN deposition inh = inhibitors of fibronectin matrix deposition, primary screen, AH1F cells, Alexa488-fibronectin fluorescence, plate reader; 0.086% of 350,000 active; AH1F fibroblasts, overnight; AID 743247, 2014; inhibition, % at 12.6 µM;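 active = mean inhibition across replicates of 30% or more, regardless of how many single replicates reach that level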;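 also: positive control wells lacked labelled fibronectin entirely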
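material = AH1F fibroblast monolayer depositing Alexa488-labelled fibronectin into matrix | amount = 10000 AH1F cells/well | buffer or medium = DMEM plus 2% serum, read in PBS | incubation = 1 h cell adhesion before compound, then overnight fibronectin incubation | detection = fluorescence at 485 nm excitation, 525 nm emission | evaluation = percent inhibition as loss of matrix-bound fibronectin fluorescence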
DENV2 CPE = inhibitors of DENV2 cytopathic effect, primary screen, cell-based, plate reader, single concentration | AID 651640, 2012 | CPE inhibition, % at 9.99 µM | DENV2-infected cells, cytopathic effect rescue | 1.7% of 350,000 active; in the data active = CPE inhibition above about 20%, passing the limit was not always enough; tested in BHK-21 cells;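 also: 0% = median of neutral control wells and 100% = median of positive control wells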
Starred values were filed as active, the others as inactive; . = no result given; [ ] = another dose, or the depositor's remark.

SMILES | HIV Env fusion | PglD inh | PGC1a acetyl inh | Ecoli rRNA inh | FN deposition inh | DENV2 CPE
CNC[C@H]1Oc2ncc(C#Cc3ccccc3F)cc2C(=O)N([C@@H](C)CO)C[C@H]1C | 3[16.7 µM] | 0 | 4 | 6 | . | 71*
COc1ccc(-c2cn(-c3ccc(Cl)cc3)c3[n+]2CCCCC3)cc1 | -3 | . | . | -35* | -12 | -5
C[C@H]1CCCCO[C@@H](CN(C)C(=O)CCC(F)(F)F)[C@@H](C)CN([C@@H](C)CO)C(=O)c2cc(NS(=O)(=O)c3ccc(F)cc3)ccc2O1 | -66[16.7 µM] | 2 | 4 | 3 | -3 | -10
O=C1CNC[C@H]2[C@H](c3ccc(-c4ccccc4F)cc3)[C@H](CO)N12 | . | . | 12 | -2 | 3 | 1
C[C@@H]1CN([C@@H](C)CO)C(=O)c2cccc(NC(=O)Nc3ccc(C(F)(F)F)cc3)c2O[C@H]1CN(C)Cc1ccc(C(F)(F)F)cc1 | 76*[16.7 µM] | 0 | 10 | 6 | . | -7
C[C@@H]1CN([C@H](C)CO)S(=O)(=O)c2ccc(C#Cc3ccccc3)cc2O[C@H]1CN(C)C(=O)C1CC1 | 58*[16.7 µM] | 2 | -9 | -2 | 8 | 2
CCN1C(=O)[C@H]2[C@@H](c3ccc(C)cc3)N3C(=O)N(c4cccc(Cl)c4)C(=O)[C@@]3(Cc3ccccc3)[C@H]2C1=O | 0 | 1 | . | 4 | -2 | -10
Cc1cccc(S(=O)(=O)N[C@H]2CC[C@@H](CCNC(=O)c3cnccn3)O[C@H]2CO)c1 | 2[16.7 µM] | -2 | -5 | -1 | -9 | -4
O=C1OCCC1Sc1nnc(-c2ccc(Cl)cc2Cl)o1 (stereo not given) | 59* | . | 9 | 1 | 3 | -3
COc1cccc(S(=O)(=O)Nc2ccc3c(c2)[C@H]2C[C@H](CC(=O)NCc4ccc(Cl)cc4)O[C@@H](CO)[C@H]2O3)c1 | 57*[16.7 µM] | 1 | -13 | -32 | . | 1
COc1ccc2c3c(n(C)c2c1)[C@H](CO)N(C(=O)Cc1ccccc1)CC31CN(C)C1 | . | . | 2 | 2 | 6 | -10
CO[C@H]1CN(C)C(=O)c2cccc(C#N)c2OCC[C@H]2CC[C@@H](OC)[C@H](CN(C)C(=O)[C@@H]1C)O2 | 1[16.7 µM] | 2 | . | -1 | 2 | 9
C[C@H]1CCCCO[C@H](CN(C)Cc2ccc(Cl)c(Cl)c2)[C@@H](C)CN([C@@H](C)CO)C(=O)c2cc(NS(=O)(=O)c3ccc(F)cc3)ccc2O1 | . | . | 1 | -5 | 3 | 22*
COc1ccc(C(CCNCc2ccc(OC(C)C)cc2)C(C)C)cc1 (stereo not given) | 25 | -1 | 0 | -48* | -2 | -26
COC(=O)C[C@H]1CC[C@H]2[C@H](COc3ccc(NC(=O)c4ccccc4OC)cc3C(=O)N2C)O1 | -3[16.7 µM] | 0 | -4 | -4 | -10 | 3
C[C@@H]1CN([C@@H](C)CO)C(=O)Cc2cc(NS(=O)(=O)c3cn(C)cn3)ccc2O[C@H]1CN(C)Cc1ccccc1 | 11[16.7 µM] | -2 | . | 3 | . | 25*
CCCNC(=O)Nc1ccc2c(c1)OC[C@@H](C)N(C(=O)C1CCC1)C[C@@H](C)[C@@H](OC)CN(C)C2=O | . | -2 | . | 2 | -8 | -11
CN(C)c1ccc(CC(=O)N2CCCC(c3cc(C(=O)Nc4ccc(F)c(Cl)c4)no3)C2)cc1 (stereo not given) | 23 | -2 | -7 | -13 | 4 | 33*
CCNc1nc(NCC)nc(-n2nc(C)cc2C)n1 | . | 5 | 7 | -42* | . | 3
C[C@H]1CN([C@@H](C)CO)C(=O)c2cc(C#CCN(C)C)cnc2O[C@@H]1CN(C)C(=O)Nc1ccccc1F | 3[16.7 µM] | -3 | -1 | 1 | . | -5
O=C(C[C@H]1C(=O)N(Cc2ccccc2)C[C@@H]1Cc1ccccc1)Nc1ccc(Br)cc1 | -2 | 1 | . | -11 | . | 26*
CCOc1ccc(NC(=O)/C(C#N)=C/c2cn(CC(=O)O)c3ccccc23)cc1 | 14 | -15 | 0 | -26* | 6 | -2
CCCNC(=O)N1[C@H](CNC(=O)c2cccc(F)c2)[C@@H](c2ccccc2)[C@@H]1CO | . | -3 | -11 | -12 | -5 | 43*
CC(NC(=O)c1ccccc1NC(=O)CN1CCN(c2ccccc2O)CC1)c1ccccc1 (stereo not given) | 5 | -1 | -5 | -4 | -7 | 13
C[C@@H]1CN([C@@H](C)CO)C(=O)Cc2cc(NC(=O)CCN3CCOCC3)ccc2O[C@@H]1CN(C)Cc1ccccc1 | -12[16.7 µM] | 3 | . | 5 | . | -2
SMILES | HIV Env fusion | PglD inh | PGC1a acetyl inh | Ecoli rRNA inh | FN deposition inh | DENV2 CPE
C[C@@H]1CN([C@H](C)CO)C(=O)c2cc(NC(=O)CCCCCC(=O)Nc3ccccc3N)ccc2O[C@@H]1CN(C)C | . | . | -1 | 5 | 0 | -7
O=C(NCc1ccncc1)Nc1ccc(Cl)cc1Cl | . | 6 | -7 | . | . | .
COCC(=O)N(C)C[C@H]1Oc2cc(C#CCN(C)C)ccc2S(=O)(=O)N([C@H](C)CO)C[C@@H]1C | -9[16.7 µM] | -1 | 1 | -1 | -1 | -1
CCc1ccc(C(=O)CN(C#N)c2nc(C)cc(C)n2)cc1 | -49 | 0 | 49* | . | 0 | .
COCCNC(=O)CS(=O)Cc1nc(-c2ccc(Cl)cc2)oc1C (stereo not given) | 5 | -5 | -3 | -2 | -8 | 64*
C[C@H]1CN([C@@H](C)CO)C(=O)c2cc(NC(=O)Cc3cn(C)c4ccccc34)ccc2O[C@@H]1CN(C)S(C)(=O)=O | -3[16.7 µM] | 1 | -3 | -2 | . | -6
COc1cccc(NC(=O)N(C)C[C@H]2Oc3cc(-c4ccccc4F)ccc3S(=O)(=O)N([C@H](C)CO)C[C@H]2C)c1 | -16[16.7 µM] | 2 | 11 | 0 | 1 | .
O=C(c1ccc(Cl)c(S(=O)(=O)N2CCCCCC2)c1)N1CCN(c2ccccn2)CC1 | 63* | . | 9 | . | 7 | .
Cc1ccc(S(=O)(=O)N2CCN(S(=O)(=O)c3ccc(C)cc3)C2c2ccccc2)cc1 | 105* | -2 | -110 | . | 14 | .
COCc1cc(/C=N\NC(=O)COc2ccc(Cl)cc2)ccc1OC | -7 | . | . | . | 2 | .
Clc1ccc(-c2csc3ncnc(NCCN4CCOCC4)c23)cc1 | 63* | 3 | 17 | . | 10 | .
Cc1nnc(SCC(=O)N(C2CCCCC2)C2CCS(=O)(=O)C2)n1N (stereo not given) | -6 | 5 | . | 16 | . | 35*
NS(=O)(=O)c1ccc(CCNC(=O)CCCNC(=O)c2ccc(Cl)cc2)cc1 | 8 | 0 | . | 0 | 5 | -5
C[C@H]1CN([C@@H](C)CO)C(=O)c2cc(N(C)C)ccc2O[C@@H]1CN(C)Cc1ccc(Cl)c(Cl)c1 | 47[16.7 µM] | 0 | 1 | -59 | -17 | -1
O=C(Nc1cc(F)cc(F)c1)c1sc(Cl)nc1-c1ccccc1 | . | 2 | -6 | 0 | -1 | 68*
CC(=O)c1ccc(OCCCC(=O)Nc2cccc(S(=O)(=O)N3CCOCC3)c2)cc1 | 39 | -7 | 1 | -3 | -2 | 0
COc1ccc(NC(=S)N(Cc2ccc(Cl)cc2)Cc2ccc(C(=O)O)cc2)cc1Cl | -1 | -1 | . | -32* | 11 | -1
NC(=O)C1CCN(C(=O)CN(C2CCCCC2)S(=O)(=O)c2ccc(F)cc2)CC1 | -4 | 1 | 5 | -26* | 5 | 3

Assay outcomes deposited in PubChem by Broad Institute.
